The text below walks through data of PubChem BioAssay.

Test [1] can be described thus: inhibitors of TNFa-induced NFkB p65 translocation, primary screen, imaging, HUVEC, MLSMR starter and 10KST1 sets (AID 438;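 active = inhibition above 20% together with a positive visual image hit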;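 note: compound added about 3h40 before a 20 min TNFalpha stimulation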;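 for inhibition: signal is the nuclear over cytoplasmic p65 intensity ratio per well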). The note with it: HUVEC TNFa-induced p65 nuclear translocation; cell count: measured here: nuclei count (cytotoxicity indicator), at 2.08 µM; inhibition: at 2 µM, stronger effect = higher value, 0% TNFa-plus-vehicle, 100% no-TNFa wells.
Test [2] can be described thus: endothelial E-selectin expression blockers – imaging, HUVEC, immunofluorescence, MLSMR starter and 10KST1 sets, primary screen (AID 487;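 active = visually confirmed hit in the image check and inhibition above 20%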;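 for inhibition: signal is fraction of cell area covered by stained E-selectin grains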;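 for nuclei count: 100% = median nuclei count of all wells on the same plate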). Conditions: HUVEC TNFalpha-induced E-selectin immunofluorescence imaging, at 2 µM; inhibition: stronger effect = higher value; nuclei count: measured here: cell number, toxicity.
A short description of test [3]: Primary imaging screen for DUSP6 inhibitors that restore phospho-Erk in transfected HeLa cells, chemical complementation (AID 609).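 For inhibition: phospho-Erk level distribution per well compared with pooled transfected vehicle control wells.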 The note with it: HeLa MKP-3 transfected, phospho-Erk imaging KS statistic, at 10 µM, cells stimulated with TPA for 15 min.
Test [4] addresses Dual specificity protein phosphatase 6 (Homo sapiens) (UniProt Q16828). Described as above. Conditions: HeLa MKP-3 transfected, phospho-Erk imaging KS statistic; at 10 µM; stronger effect = higher value; cells stimulated with TPA for 15 min.
The target of test [5] is Voltage-gated potassium channel subunit beta-2 (Rattus norvegicus) (UniProt P62483). The test is described as follows: inhibitors of rat Kvbeta2 reductase activity – biochemical, NADPH fluorescence, primary screen (AID 622;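 active = fluorescence slope higher than the sample average by over 3 SD, cut at about -0.22 in these data, passing the limit was not always enough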;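 note: slope of raw intensity against log time taken from 70 to 1610 s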). Conditions: recombinant KvBeta, 4-cyanobenzaldehyde reduction, at 10 µM, stronger effect = higher value.
Test [6] shares this target. Description: enhancers of rat Kvbeta2 NADPH turnover – biochemical, NADPH fluorescence, primary screen (AID 623;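 active = NADPH fluorescence slope more negative than the mean of all samples by about 3 SD, 99.7% confidence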;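 note: fluorescence intensity change per second fitted from 20 to 320 s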). Conditions: Recombinant KvBeta, NADPH fluorescence decrease slope, 10 min; at 10 µM; stronger effect = lower value.
Test [7] concerns the target Alpha-2C adrenergic receptor (Homo sapiens) (UniProt P18825). The test is described as follows: compounds altering alpha2C-coupled GIRK flux – cell-based, HEK293 alpha2C/GIRK1/2, thallium flux, primary screen (AID 624;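 active = fluorescence slope after compound addition differing from the mean of all screened samples at 99.7% confidence, in either direction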;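 note: slope of fluorescence ratio to pre-addition baseline per second over 15 to 24 s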). The note with it: thallium flux BTC fluorescence, at 10 µM, actives lie on both sides.
A short description of test [8]: inhibitors of larval lipid processing in zebrafish, primary screen, whole organism, PED6 fluorescence, gall bladder and intestine (AID 686;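 active = a full or partial loss of lipid-probe fluorescence in the fish gall bladder, intestine or both, judged by eye; inactive = no fluorescence loss, or compound toxic to the fish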;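 note: larvae 5 to 7 days old with five fish per well; signal comes from phospholipase A2 cleavage of quenched PED6 carried via bile; overnight exposure to compound and PED6 before scoring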). The note with it: Zebrafish larvae PED6 lipid processing, fluorescence scoring; screened at 20 µM (by protocol). The procedure, abridged:
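System: live zebrafish larvae aged 5-7 days, whole organism; measure: graded gall bladder and intestinal fluorescence inhibition per well; incubation: overnight exposure; reagent: ingested quenched lipid PED6 at 100 nM; signal: By-eye fluorescence microscopy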

The nature of test [9]: loss of swimming-algae plug formation – whole organism, Chlamydomonas reinhardtii, WT vs cilia-less mutant, absorbance, 96-well, primary screen (AID 463189;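 active = inhibition at or above 50% relative to wild type and mutant plate controls; inactive = inhibition below 50%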;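 note: 0% = wild type cc124 cells in DMSO and 100% = ciliumless bld1 mutant cells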). Conditions: Chlamydomonas reinhardtii gravitaxis, OD600 absorbance, 2 days; at 10 µM; stronger effect = higher value.
[10] abbreviates: measured here: cell density z-score.
[11] abbreviates: measured here: nuclear c-Myc green intensity z-score.
[12] abbreviates: measured here: nuclear pErk red intensity z-score, stronger effect = higher value.

The source made the active and inactive calls.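 Rule for the calls, unless noted: active = compounds giving at least 50% inhibition in the cell-based MKP-3 phosphatase rescue imaging test; inactive = the rest.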

Chain of Voltage-gated potassium channel subunit beta-2 (Rattus norvegicus) (P62483 whole entry, looked up): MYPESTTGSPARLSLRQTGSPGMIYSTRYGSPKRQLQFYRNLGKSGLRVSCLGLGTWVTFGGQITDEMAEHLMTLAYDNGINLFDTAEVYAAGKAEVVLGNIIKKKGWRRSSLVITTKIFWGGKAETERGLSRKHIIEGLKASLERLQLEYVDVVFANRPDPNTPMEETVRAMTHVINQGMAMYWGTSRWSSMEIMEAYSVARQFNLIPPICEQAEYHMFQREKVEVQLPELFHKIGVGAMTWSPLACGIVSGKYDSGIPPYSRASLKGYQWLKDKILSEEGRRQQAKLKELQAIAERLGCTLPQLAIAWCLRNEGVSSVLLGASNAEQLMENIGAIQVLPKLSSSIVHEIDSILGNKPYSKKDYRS
Chain of Dual specificity protein phosphatase 6 (Homo sapiens) (Q16828 whole entry, looked up): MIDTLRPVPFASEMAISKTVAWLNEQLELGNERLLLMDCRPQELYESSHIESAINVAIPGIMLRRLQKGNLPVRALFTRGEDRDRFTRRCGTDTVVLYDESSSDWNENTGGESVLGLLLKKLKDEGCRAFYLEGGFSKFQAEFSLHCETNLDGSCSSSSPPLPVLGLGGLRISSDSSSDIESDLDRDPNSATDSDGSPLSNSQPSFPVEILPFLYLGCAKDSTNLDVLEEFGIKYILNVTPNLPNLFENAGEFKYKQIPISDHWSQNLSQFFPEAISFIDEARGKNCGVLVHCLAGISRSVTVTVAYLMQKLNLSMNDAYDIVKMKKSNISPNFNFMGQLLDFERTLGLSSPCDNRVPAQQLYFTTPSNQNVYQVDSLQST
Chain of Alpha-2C adrenergic receptor (Homo sapiens) (P18825 whole entry, looked up): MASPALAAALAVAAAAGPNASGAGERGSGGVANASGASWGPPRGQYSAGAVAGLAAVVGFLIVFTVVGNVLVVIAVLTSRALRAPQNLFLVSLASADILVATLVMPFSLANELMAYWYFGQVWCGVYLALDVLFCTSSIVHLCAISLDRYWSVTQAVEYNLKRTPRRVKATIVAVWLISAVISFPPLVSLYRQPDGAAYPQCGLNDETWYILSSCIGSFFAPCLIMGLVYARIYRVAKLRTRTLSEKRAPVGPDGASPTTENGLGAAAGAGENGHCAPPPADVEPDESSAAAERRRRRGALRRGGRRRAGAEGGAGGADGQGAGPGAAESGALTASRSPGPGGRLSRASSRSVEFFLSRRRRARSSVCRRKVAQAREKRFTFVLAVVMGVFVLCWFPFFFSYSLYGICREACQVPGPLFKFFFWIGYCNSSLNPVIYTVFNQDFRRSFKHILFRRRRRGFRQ

`CSc1nc2sc3c(c2c(=O)n1C1CCCCC1)CCN(C)C3`: the cell count in [1] worked out at 563. The inhibition in test [1] is 1.3% (inactive); in [2], -69.6% (inactive); in [4], 9.82% (inactive); in test [9] it was -15.6% (inactive). For the same compound, in test [2], the nuclei count was 107%. Moreover, the z-score is 0.231 in test [3] (setting [10]), 0.631 in [3] (setting [11]) and -1.25 in test [3] (setting [12]). Moreover, in test [5], the fluorescence slope was -0.375 (inactive). In addition, the NADPH fluorescence slope in [6] is -2.1e-06 (inactive). In test [7], the slope is 0.00516 (inactive). The result in test [8] was inactive.
In the case of `CCCCCSc1nc(O)cc(=O)[nH]1`, in test [1], the cell count amounted to 366. The inhibition is -1.9% (inactive) in [1], -61.7% (inactive) in [2], -0.624% (inactive) in [4] and -10.7% (inactive) in test [9]. This compound also returned a nuclei count in [2] of 116%. In addition, the results for the z-score in test [3] (setting [10]), in [3] (setting [11]) and in [3] (setting [12]) were -1.75, 1.21 and 0.475, respectively. The fluorescence slope in test [5] was -0.395 (inactive). Further, in test [6], the NADPH fluorescence slope is 1.3e-05 (inactive). In addition, the slope in [7] was 0.00579 (inactive). In addition, in test [8], the outcome was inactive.
Consider `O=C(c1ccccc1)C(CCC(CN1CCOCC1)C(=O)c1ccccc1)CN1CCOCC1` (stereo unspecified), for which, in [1], the cell count turned out to be 588. Moreover, the inhibition was -0.1% (inactive) in test [1], -9.4% (inactive) in [2], 1.75% (inactive) in test [4] and 24.8% (inactive) in test [9]. The nuclei count in test [2] stood at 109%. Further, the z-score is 0.046 in test [3] (setting [10]), -0.626 in [3] (setting [11]) and 1.7 in test [3] (setting [12]). Besides, in test [5], the fluorescence slope was -0.59 (inactive). Besides, the NADPH fluorescence slope in [6] was -1.8e-05 (inactive). For the same compound, in test [7], the slope is 0.00635 (inactive). In addition, the call in [8] was inactive.
As for `N#Cc1c(SCC(=O)O)nc(N2CCCCC2)c2c1CCCC2`, the cell count in test [1] amounted to 555. The inhibition in test [1] is 7.3% (inactive); in test [2], -50% (inactive); in test [4], 16.8% (inactive); in test [9], 6.88% (inactive). Besides, the nuclei count in test [2] is 123%. Also, the figures for the z-score in [3] (setting [10]), in test [3] (setting [11]) and in [3] (setting [12]) were 0.186, -1.79 and 0.996, respectively. Besides, the fluorescence slope in test [5] was -0.535 (inactive). Further, the NADPH fluorescence slope in [6] is -4.5e-05 (inactive). Also, the slope in [7] was 0.00499 (inactive). The call in test [8] was inactive.
Take `O=C(c1cncc(Br)c1)N1CCCc2ccccc21`: the cell count in test [1] turned out to be 517. Besides, the inhibition is -1.1% (inactive) in [1], 51.3% (inactive) in test [2], -7.86% (inactive) in test [4] and -3.67% (inactive) in test [9]. Further, the nuclei count in [2] worked out at 97.5%. Besides, the z-score was 0.808 in test [3] (setting [10]), -0.814 in test [3] (setting [11]) and -0.316 in test [3] (setting [12]). The fluorescence slope in test [5] is -0.448 (inactive). In test [6], the NADPH fluorescence slope was -1.4e-05 (inactive). The slope in [7] was 0.00474 (inactive). Moreover, the call in test [8] was inactive.
For the compound `CCCOC(=O)CSC1=C(C#N)C(c2ccccc2OC)C(C#N)C(=O)N1` (stereo unspecified), the cell count in [1] was determined as 496. In addition, the inhibition in [1] is -3.9% (inactive); in test [2] it was -60% (inactive); in test [4], -2.07% (inactive); in test [9] it was -12.6% (inactive). This compound yielded a nuclei count in test [2] of 136%. The z-score in test [3] (setting [10]) is -0.969; in test [3] (setting [11]), 0.676; in test [3] (setting [12]), 0.273. In test [5], the fluorescence slope is -0.5 (inactive). In addition, the NADPH fluorescence slope in [6] was -7.4e-05 (inactive). The slope in [7] was 0.00543 (inactive). In addition, the call in [8] was inactive.
As to `CCOC(=O)c1c(CNCCN(CC)CC)n(C)c2cc(Br)c(OC)cc12`, in test [1], the cell count worked out at 321. In addition, the inhibition in test [1] was 3.8% (inactive); in test [2], -25% (inactive); in test [4], 1.75% (inactive); in [9], 28.1% (inactive). The nuclei count in test [2] was 77.4%. For the same compound, the z-score is -0.115 in test [3] (setting [10]), 0.118 in test [3] (setting [11]) and -0.0858 in [3] (setting [12]). Besides, the fluorescence slope in test [5] was -0.439 (inactive). Moreover, the NADPH fluorescence slope in [6] is -8.8e-06 (inactive). The slope in [7] is 0.00617 (inactive). Besides, the call in [8] was inactive.
For the compound `CCOC(=O)C1=C(CSc2nc3c(cc2C#N)CN(C)CC3)OC(N)=C(C#N)C1c1ccccc1` (stereo unspecified), in test [1], the cell count amounted to 616. Moreover, the inhibition was -8.1% (inactive) in [1], 28.8% (inactive) in test [2], -5.62% (inactive) in test [4] and -1.09% (inactive) in test [9]. Besides, the nuclei count in [2] came out at 169%. The z-score in test [3] (setting [10]) was 1.95; in [3] (setting [11]), -0.602; in test [3] (setting [12]), 0.371. In test [5], the fluorescence slope was -0.384 (inactive). In test [6], the NADPH fluorescence slope was -4.7e-05 (inactive). Further, in test [7], the slope is 0.00325 (inactive). Moreover, the call in [8] was inactive.
Consider `CS(=O)(=O)CCC(C(=O)n1nnc2ccccc21)N1C(=O)c2ccccc2C1=O` (stereo unspecified), for which the cell count in test [1] is 342. The inhibition in [1] was -6.4% (inactive); in test [2], -46.5% (inactive); in test [4], 3.42% (inactive); in [9], 26% (inactive). The compound also registered a nuclei count in [2] of 134%. The z-score in [3] (setting [10]) was 0.823; in test [3] (setting [11]), -0.696; in test [3] (setting [12]), -1.53. Also, the fluorescence slope in [5] is -0.419 (inactive). The NADPH fluorescence slope in [6] is -5.5e-05 (inactive). Besides, the slope in [7] was 0.00572 (inactive). Moreover, in test [8], the compound was classed as inactive.
On to `COc1ccc(/C(O)=C2\C(=O)C(=O)N(c3cc(C)on3)C2c2cccc(OC)c2OC)cc1C` (stereo unspecified), for which the cell count in [1] was 531. The inhibition in [1] is -1.2% (inactive); in [2], -148% (inactive); in test [4] it was 1.75% (inactive); in test [9], -15.3% (inactive). In test [2], the nuclei count came to 129%. Besides, the z-score in test [3] (setting [10]) was -0.589; in test [3] (setting [11]), 1.28; in test [3] (setting [12]) it was 0.634. Besides, in test [5], the fluorescence slope was -0.5 (inactive). In [6], the NADPH fluorescence slope is -2.6e-05 (inactive). The slope in [7] is 0.00468 (inactive). Also, the result in test [8] was inactive.
`COC(=O)c1ccc(C2C(C(=O)c3cc4ccccc4o3)=C(O)C(=O)N2CCCN(C)C)cc1` (stereo unspecified): the cell count in [1] is 423. Besides, the inhibition in [1] was -8.1% (inactive); in test [2] it was -11.6% (inactive); in test [4], -6.48% (inactive); in [9] it was -1.14% (inactive). In test [2], this compound showed a nuclei count of 167%. Further, the figures for the z-score in [3] (setting [10]), in test [3] (setting [11]) and in test [3] (setting [12]) were 0.389, 1.47 and 0.581, respectively. In addition, the fluorescence slope in [5] is -0.405 (inactive). Moreover, the NADPH fluorescence slope in test [6] is -7.3e-05 (inactive). The slope in test [7] was 0.00626 (inactive). Also, the outcome in test [8] was inactive.
Take `COc1ccc(-c2ncncc2-c2csc(C)n2)c(O)c1`: the cell count in test [1] amounted to 573. Besides, the inhibition in test [1] was -4.5% (inactive); in test [2] it was -141% (inactive); in test [4] it was 1.9e-07% (inactive); in [9] it was 3.68% (inactive). Also, in [2], the nuclei count turned out to be 135%. Also, the z-score in test [3] (setting [10]) is 0.355; in test [3] (setting [11]), -1.54; in test [3] (setting [12]), -0.34. Also, in [5], the fluorescence slope was -0.509 (inactive). In addition, the NADPH fluorescence slope in test [6] is -3.3e-05 (inactive). Also, the slope in test [7] was 0.00463 (inactive). In [8], the result was inactive.
